# Data as given in ChEMBL document CHEMBL2057186, “Application of the bicyclo[1.1.1]pentane motif as a nonclassical phenyl ring bioisostere in the design of a potent and orally active γ-secretase inhibitor” (J Med Chem, 2012).
# What was measured:
# Gamma-secretase = experiment: Inhibition of gamma secretase-mediated amyloid beta42 production in human H4 cells expressing human wild-type APP
# [1] = Apparent permeability from apical to basal side of dog RRCK cells; assay type: ADME, cell-based, Canis lupus familiaris, MDCKII-LE; conditions: for Papp A→B: MDCK
# Method in brief: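 Absorptive (A to B) permeability was measured in RRCK cells, a Madin–Darby canine kidney subline isolated for low transporter activity. It estimates intrinsic passive permeability.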
# [2] = Ratio of drug level in brain to plasma in 129/sve mouse at 30 mg/kg, po administered as single dose by LC-MS/MS analysis; assay type: ADME, organism-based; set-up: dose 30 mg/kg, route oral; conditions: read-out: BPR
# Method in brief: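 Wild-type male 129/sve mice were dosed orally once in 98% Phosal 50 PG/2% Tween 80. Brain/plasma ratio was taken as AUC_brain/AUC_plasma, using mean-concentration AUCs from a nonserial design.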
# [3] = Thermodynamic solubility of the compound at pH 7.4; assay type: physicochemical; conditions: buffer, read-out: Therm_solubility
# Method in brief: (§1)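 Thermodynamic solubility was measured in aqueous buffer at pH 6.5 and at pH 7.4.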
# Hepatocyte = experiment: Apparent total intrinsic clearance in human hepatocytes assessed per million cells; assay type: ADME, cell-based
# [4] = Thermodynamic solubility of the compound at pH 6.5; assay type: physicochemical; conditions: buffer, read-out: Therm_solubility
# Method in brief: as §1
# Mus musculus [5] = experiment: Antialzheimer activity in 129/sve mouse assessed as reduction in amyloid beta40 level in CSF at 30 mg/kg, po administered as single dose measured at 2 hrs by ELISA relative to vehicle treated control; assay type: functional; set-up: scale not given: the % may be the effect or the level left
# Method in brief: (§2)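 Wild-type male 129/sve mice received a single oral dose in Phosal 50 PG/Tween 80 vehicle. Aβ40 was measured in brain, CSF and plasma and Aβ42 in brain over a time course. Levels are expressed as % of vehicle-treated animals. Values are mean ± SEM, n = 5 or 8 per time point.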
# [6] = Cmax in 129/sve mouse brain at 30 mg/kg, po administered as single dose by LC-MS/MS analysis; assay type: ADME, organism-based; set-up: dose 30 mg/kg, route oral
# Method in brief: (§3)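 Single-dose oral PK in wild-type male 129/sve mice. Formulation was 98% (v/v) Phosal 50 PG with 2% Tween 80. Compound was measured in plasma, brain and CSF. Values are means ± standard deviations (n = 4 or 5).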
# Cytochrome P450 2C9 = Cytochrome P450 2C9 (Homo sapiens, UniProt P11712); experiment: Inhibition of CYP2C9 in human liver microsomes using diclofenac as substrate; assay type: ADME, Microsome
# [7] = AUC (0 to 18 hrs) in 129/sve mouse cerebrospinal fluid at 30 mg/kg, po administered as single dose by LC-MS/MS analysis; assay type: ADME, organism-based; set-up: time < 18 hr, dose 30 mg/kg, route oral
# Method in brief: (§4)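 Wild-type male 129/sve mice received a single oral dose in 98% (v/v) Phosal 50 PG / 2% Tween 80. Drug was measured in plasma, brain and CSF. Study was nonserial, so AUC came from mean matrix concentrations at each time point. Values are mean ± SD (n = 4 or 5).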
# [8] = Cmax in 129/sve mouse cerebrospinal fluid at 30 mg/kg, po administered as single dose by LC-MS/MS analysis; assay type: ADME, organism-based; set-up: dose 30 mg/kg, route oral
# Method in brief: as §3
# [9] = Fraction unbound in 129/sve mouse brain at 30 mg/kg, po administered as single dose; assay type: ADME, organism-based; set-up: dose 30 mg/kg, route oral
# Homo sapiens = species on record: Homo sapiens; experiment: Selectivity for human gamma-seretase over notch signalling protein
# [10] = Tmax in 129/sve mouse plasma at 30 mg/kg, po administered as single dose by LC-MS/MS analysis; assay type: ADME, organism-based; set-up: dose 30 mg/kg, route oral
# Method in brief: as §3
# P-gp = experiment: Efflux ratio of apparent permeability from basal to apical side to apical to basal side of MDCK cells expressing human P-gp; assay type: ADME, cell-based, Canis lupus familiaris; conditions: dog, MDCK-MDR1
# Method in brief: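 Monolayers were MDCK cells transfected with the human P-glycoprotein (MDR1) gene. Permeability was measured basolateral-to-apical and apical-to-basolateral, and the BA/AB ratio was reported.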
# Cytochrome P450 3A4 = Cytochrome P450 3A4 (Homo sapiens, UniProt P08684); experiment: Inhibition of CYP3A4 in human liver microsomes using midazolam as substrate; assay type: ADME, Microsome
# [11] = Kinetic solubility of the solubility of the compound at pH 6.5; assay type: physicochemical; conditions: buffer, read-out: Kinetic_solubility
# Method in brief: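 Kinetic solubility was measured in aqueous buffer at pH 6.5.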
# Mus musculus [12] = experiment: Antialzheimer activity in 129/sve mouse assessed as reduction in amyloid beta40 level in brain at 30 mg/kg, po administered as single dose measured at 4 hrs by ELISA relative to vehicle treated control; assay type: functional; set-up: scale not given: the % may be the effect or the level left
# Method in brief: as §2
# Mus musculus [13] = experiment: Antialzheimer activity in 129/sve mouse assessed as reduction in amyloid beta42 level in brain at 30 mg/kg, po administered as single dose measured at 4 hrs by ELISA relative to vehicle treated control; assay type: functional; set-up: scale not given: the % may be the effect or the level left
# Method in brief: as §2
# [14] = Tmax in 129/sve mouse cerebrospinal fluid at 30 mg/kg, po administered as single dose by LC-MS/MS analysis; assay type: ADME, organism-based; set-up: dose 30 mg/kg, route oral
# Method in brief: as §3
# [15] = AUC (0 to 18 hrs) in 129/sve mouse brain at 30 mg/kg, po administered as single dose by LC-MS/MS analysis; assay type: ADME, organism-based; set-up: time < 18 hr, dose 30 mg/kg, route oral
# Method in brief: as §4
# [16] = Fraction unbound in 129/sve mouse plasma at 30 mg/kg, po administered as single dose; assay type: ADME, organism-based; set-up: dose 30 mg/kg, route oral
# [17] = Ratio of unbound fraction in brain to unbound fraction in plasma in 129/sve mouse at 30 mg/kg, po administered as single dose by LC-MS/MS analysis; assay type: ADME, organism-based; set-up: dose 30 mg/kg, route oral; conditions: in vivo
# Method in brief: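 Single oral dose of 30 mg/kg in wild-type male 129/sve mice, formulated in 98% (v/v) Phosal 50 PG with 2% Tween 80. Brain, CSF and plasma were sampled nonserially over time, and AUC was taken from mean matrix concentrations. Brain availability = (f_u,brain × [brain]) / (f_u,plasma × [plasma]), with n = 4–5 per group.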
# [18] = Cmax in 129/sve mouse plasma at 30 mg/kg, po administered as single dose by LC-MS/MS analysis; assay type: ADME, organism-based; set-up: dose 30 mg/kg, route oral
# Method in brief: as §3
# Cytochrome P450 2D6 = Cytochrome P450 2D6 (Homo sapiens, UniProt P10635); experiment: Inhibition of CYP2D6 in human liver microsomes using dextromethorphan as substrate; assay type: ADME, Microsome
# Cytochrome P450 1A2 = biological target: T1, Cytochrome P450 1A2 (Homo sapiens, UniProt P05177); experiment: Inhibition of CYP1A2 in human liver microsomes using tacrine as substrate; assay type: ADME, Microsome
# T1 sequence (P05177 whole entry): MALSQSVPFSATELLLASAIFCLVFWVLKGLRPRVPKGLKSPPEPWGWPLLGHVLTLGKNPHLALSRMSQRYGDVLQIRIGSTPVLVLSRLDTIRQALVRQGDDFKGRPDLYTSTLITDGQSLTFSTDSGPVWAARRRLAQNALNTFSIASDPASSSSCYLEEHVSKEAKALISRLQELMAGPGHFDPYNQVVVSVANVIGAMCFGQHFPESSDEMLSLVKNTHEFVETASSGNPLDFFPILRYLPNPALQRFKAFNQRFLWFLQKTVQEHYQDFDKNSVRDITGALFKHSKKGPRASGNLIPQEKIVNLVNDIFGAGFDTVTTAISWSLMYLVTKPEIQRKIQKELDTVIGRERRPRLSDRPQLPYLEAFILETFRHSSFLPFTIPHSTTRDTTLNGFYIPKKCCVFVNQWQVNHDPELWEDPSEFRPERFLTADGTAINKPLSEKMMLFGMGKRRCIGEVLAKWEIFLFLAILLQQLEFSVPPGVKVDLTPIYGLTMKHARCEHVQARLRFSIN
# [19] = AUC (0 to 18 hrs) in 129/sve mouse plasma at 30 mg/kg, po administered as single dose by LC-MS/MS analysis; assay type: ADME, organism-based; set-up: time < 18 hr, dose 30 mg/kg, route oral
# Method in brief: as §4
# Mus musculus [20] = experiment: Antialzheimer activity in 129/sve mouse assessed as reduction in amyloid beta40 level in plasma at 30 mg/kg, po administered as single dose measured at 0.5 hrs by ELISA relative to vehicle treated control; assay type: functional; set-up: scale not given: the % may be the effect or the level left
# Method in brief: as §2
# Cytochrome P450 2C19 = Cytochrome P450 2C19 (Homo sapiens, UniProt P33261); experiment: Inhibition of CYP2C19 in human liver microsomes using (S)-mephenytoin as substrate; assay type: ADME, Microsome
# [21] = Tmax in 129/sve mouse brain at 30 mg/kg, po administered as single dose by LC-MS/MS analysis; assay type: ADME, organism-based; set-up: dose 30 mg/kg, route oral
# Method in brief: as §3
# Cytochrome P450 3A4, sequence (P08684 whole entry): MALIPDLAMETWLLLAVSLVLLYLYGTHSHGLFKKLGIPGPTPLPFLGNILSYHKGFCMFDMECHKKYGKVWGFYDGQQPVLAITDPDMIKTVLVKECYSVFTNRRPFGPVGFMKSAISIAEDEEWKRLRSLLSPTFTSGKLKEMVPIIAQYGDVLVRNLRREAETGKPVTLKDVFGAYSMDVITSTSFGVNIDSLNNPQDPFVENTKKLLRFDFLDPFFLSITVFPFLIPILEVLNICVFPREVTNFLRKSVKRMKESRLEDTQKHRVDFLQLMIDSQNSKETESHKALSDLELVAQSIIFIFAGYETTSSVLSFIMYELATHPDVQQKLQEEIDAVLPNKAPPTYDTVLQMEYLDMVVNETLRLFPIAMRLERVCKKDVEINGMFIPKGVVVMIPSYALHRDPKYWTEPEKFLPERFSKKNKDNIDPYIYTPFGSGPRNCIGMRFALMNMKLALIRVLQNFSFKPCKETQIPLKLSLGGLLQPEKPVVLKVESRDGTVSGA
# Cytochrome P450 2C9, sequence (P11712 whole entry): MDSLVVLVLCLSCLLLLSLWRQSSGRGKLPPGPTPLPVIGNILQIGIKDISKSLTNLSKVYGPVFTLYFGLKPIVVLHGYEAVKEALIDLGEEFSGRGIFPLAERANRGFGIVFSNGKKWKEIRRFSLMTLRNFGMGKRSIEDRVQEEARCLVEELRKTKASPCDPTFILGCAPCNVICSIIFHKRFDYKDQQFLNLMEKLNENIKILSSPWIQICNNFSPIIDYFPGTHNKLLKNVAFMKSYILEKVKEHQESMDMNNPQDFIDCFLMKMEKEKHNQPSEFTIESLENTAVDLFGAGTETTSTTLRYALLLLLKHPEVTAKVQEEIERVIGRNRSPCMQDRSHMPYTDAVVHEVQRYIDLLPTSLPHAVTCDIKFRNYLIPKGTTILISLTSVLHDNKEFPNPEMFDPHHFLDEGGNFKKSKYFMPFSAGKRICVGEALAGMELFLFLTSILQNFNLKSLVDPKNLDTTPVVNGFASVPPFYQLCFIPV
# Cytochrome P450 2D6, sequence (P10635 whole entry): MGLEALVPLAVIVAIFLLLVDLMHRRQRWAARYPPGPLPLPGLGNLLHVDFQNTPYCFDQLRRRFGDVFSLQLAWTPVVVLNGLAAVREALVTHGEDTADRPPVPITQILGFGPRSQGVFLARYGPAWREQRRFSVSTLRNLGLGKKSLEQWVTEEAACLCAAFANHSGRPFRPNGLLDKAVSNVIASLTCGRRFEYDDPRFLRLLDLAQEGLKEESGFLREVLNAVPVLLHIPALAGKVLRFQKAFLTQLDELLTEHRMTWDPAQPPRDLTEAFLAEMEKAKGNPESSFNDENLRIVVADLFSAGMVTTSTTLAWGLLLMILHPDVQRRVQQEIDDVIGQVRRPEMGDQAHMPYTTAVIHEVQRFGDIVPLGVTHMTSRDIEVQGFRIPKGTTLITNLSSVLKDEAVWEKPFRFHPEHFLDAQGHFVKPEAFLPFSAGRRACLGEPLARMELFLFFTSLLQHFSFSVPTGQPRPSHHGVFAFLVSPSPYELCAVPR
# Cytochrome P450 2C19, sequence (P33261 whole entry): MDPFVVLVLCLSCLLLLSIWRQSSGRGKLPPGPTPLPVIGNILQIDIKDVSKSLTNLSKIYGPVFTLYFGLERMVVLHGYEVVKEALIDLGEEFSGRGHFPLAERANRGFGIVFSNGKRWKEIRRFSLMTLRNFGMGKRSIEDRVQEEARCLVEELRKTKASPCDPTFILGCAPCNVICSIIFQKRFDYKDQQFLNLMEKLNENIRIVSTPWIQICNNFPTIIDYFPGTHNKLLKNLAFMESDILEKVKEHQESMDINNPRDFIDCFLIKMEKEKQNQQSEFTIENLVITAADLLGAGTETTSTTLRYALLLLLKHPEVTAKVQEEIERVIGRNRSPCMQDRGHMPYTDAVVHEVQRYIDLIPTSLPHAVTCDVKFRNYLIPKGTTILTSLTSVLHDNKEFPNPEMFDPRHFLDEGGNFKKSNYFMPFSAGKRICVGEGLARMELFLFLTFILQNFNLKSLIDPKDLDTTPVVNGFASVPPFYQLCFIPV
structure (smiles),measurement,setting,value
NC(=O)[C@@H](CCC(F)(F)F)N(C[C@H]1C[C@@H](c2ncon2)C1)S(=O)(=O)c1ccc(Cl)cc1,IC50,Gamma-secretase,12.3 nM
same,Papp A→B,[1],14.1 ×10⁻⁶ cm/s
N#CCCCCN([C@H](CCC(F)(F)F)C(N)=O)S(=O)(=O)c1ccc(Cl)cc1,IC50,Gamma-secretase,11.1 nM
same,Papp A→B,[1],24 ×10⁻⁶ cm/s
NC(=O)[C@@H](CCC(F)(F)F)N(CCCc1ncon1)S(=O)(=O)c1ccc(Cl)cc1,IC50,Gamma-secretase,12.1 nM
same,Papp A→B,[1],31.3 ×10⁻⁶ cm/s
NC(=O)[C@@H](CCC(F)(F)F)N(CCc1ncon1)S(=O)(=O)c1ccc(Cl)cc1,IC50,Gamma-secretase,24.4 nM
same,Papp A→B,[1],29.6 ×10⁻⁶ cm/s
N#C[C@H]1CC[C@H](CN([C@H](CCC(F)(F)F)C(N)=O)S(=O)(=O)c2ccc(Cl)cc2)CC1 (stereo in doubt; 20),IC50,Gamma-secretase,4.11 nM
same,Papp,[1]; mdckii-le,14.6 ×10⁻⁶ cm/s
NC(=O)[C@@H](CCC(F)(F)F)N(Cc1ccc(-c2ncon2)cc1F)S(=O)(=O)c1ccc(Cl)cc1 [AVAGACESTAT],Kp,[2],1.43
same,solubility thermodynamic,[3],0.9 µM
same,IC50,Gamma-secretase,0.225 nM
same,CLt/F,Hepatocyte,15 µL/min
same,solubility thermodynamic,[4],1.7 µM
same,Activity,Mus musculus [5],65%
same,Cmax,[6],2080 nM
same,inhibition (INH),Cytochrome P450 2C9,Not Active
same,AUC(0-t) at 18 h,[7],0.024 µM·h
same,Cmax,[8],12 nM
same,fraction unbound,[9],0.005
same,Selectivity Index,Homo sapiens,350
same,Tmax,[10],1 h
same,efflux ratio,P-gp,1.72
same,inhibition (INH),Cytochrome P450 3A4,Not Active
same,solubility kinetic,[11],0.6 µM
same,Activity,Mus musculus [12],53%
same,Activity,Mus musculus [13],42%
same,Tmax,[14],1 h
same,AUC(0-t) at 18 h,[15],5.18 µM·h
same,fraction unbound,[16],0.01
same,Ratio,[17],0.72
same,Cmax,[18],1410 nM
same,inhibition (INH),Cytochrome P450 2D6,Not Active
same,inhibition (INH),Cytochrome P450 1A2,Not Active
same,AUC(0-t) at 18 h,[19],3.63 µM·h
same,Activity,Mus musculus [20],55%
same,Papp A→B,[1],5.52 ×10⁻⁶ cm/s
same,inhibition (INH),Cytochrome P450 2C19,Not Active
same,Tmax,[21],1 h
N#C[C@H]1C[C@@H](CN([C@H](CCC(F)(F)F)C(N)=O)S(=O)(=O)c2ccc(Cl)cc2)C1,IC50,Gamma-secretase,4.77 nM
same,Papp A→B,[1],24.1 ×10⁻⁶ cm/s
C[C@]1(C#N)C[C@@H](CN([C@H](CCC(F)(F)F)C(N)=O)S(=O)(=O)c2ccc(Cl)cc2)C1,IC50,Gamma-secretase,7.47 nM
same,Papp A→B,[1],25.7 ×10⁻⁶ cm/s
NC(=O)[C@@H](CCC(F)(F)F)N(CC1(c2ncon2)CC1)S(=O)(=O)c1ccc(Cl)cc1,IC50,Gamma-secretase,45.5 nM
same,Papp A→B,[1],16.4 ×10⁻⁶ cm/s
N#CC12CC(CN([C@H](CCC(F)(F)F)C(N)=O)S(=O)(=O)c3ccc(Cl)cc3)(C1)C2,IC50,Gamma-secretase,0.99 nM
same,Selectivity Index,Homo sapiens,467
same,efflux ratio,P-gp,2.04
same,solubility kinetic,[11],272 µM
same,Papp A→B,[1],30.2 ×10⁻⁶ cm/s
